Data: ChEMBL document CHEMBL1157857, “Synthesis and antimicrobial of new anthraquinone derivatives incorporating pyrazole moiety” (2010)

Columns and labels:
Format in all cases: functional
[1] = system: Staphylococcus epidermidis; assay: Antibacterial activity against Staphylococcus epidermidis at 2 mg/ml after 24 hrs by agar diffusion method; settings: read-out: DIZ
Outline: (§1)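 Bacteria grown on nutrient agar, incubated 24 h; inhibition zone diameter measured as activity read-out. Three replicate plates per compound. DMSO-only control included for each organism. Ampicillin, chloramphenicol and cloxacillin used at 2 mg/mL as reference drugs.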

Pseudomonas aeruginosa = assay: Antibacterial activity against Pseudomonas aeruginosa at 2 mg/ml after 24 hrs by agar diffusion method; settings: read-out: DIZ; outline: as §1
Alternaria solani = assay: Antifungal activity against Alternaria solani at 2 mg/ml after 7 days by agar diffusion method; settings: 168 h, read-out: DIZ
Outline: (§2)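 Fungi tested on potato dextrose agar, incubated seven days; diameter of inhibition zone recorded as activity measure. Three plates per compound as replicates. DMSO without test compound served as control for each organism. Reference drugs (ampicillin, chloramphenicol, cloxacillin) used at 2 mg/mL.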

Fusarium solani = assay: Antifungal activity against Fusarium solani at 2 mg/ml after 7 days by agar diffusion method; settings: 168 h, read-out: DIZ; outline: as §2

SMILES: O=C1c2ccccc2C(=O)c2cc(-n3cnc4n[nH]c(Nc5ccccc5)c4c3=O)ccc21
- zone of inhibition at 2000 µg/mL [1]: 15 mm
- zone of inhibition at 2000 µg/mL (Pseudomonas aeruginosa): 20 mm
- zone of inhibition at 2000 µg/mL (Alternaria solani): 11 mm

SMILES: Cc1cc(C)n2nc(Nc3ccccc3)c(C(=O)Nc3ccc4c(c3)C(=O)c3ccccc3C4=O)c2n1
- zone of inhibition at 2000 µg/mL [1]: 20 mm
- zone of inhibition at 2000 µg/mL (Pseudomonas aeruginosa): 17 mm
- zone of inhibition at 2000 µg/mL (Alternaria solani): 14 mm
- zone of inhibition at 2000 µg/mL (Fusarium solani): 13 mm

SMILES: Cc1ccc(C)n1-c1n[nH]c(Nc2ccccc2)c1C(=O)Nc1ccc2c(c1)C(=O)c1ccccc1C2=O
- zone of inhibition at 2000 µg/mL [1]: 19 mm
- zone of inhibition at 2000 µg/mL (Pseudomonas aeruginosa): 16 mm

SMILES: Nc1n[nH]c(Nc2ccccc2)c1C(=O)Nc1ccc2c(c1)C(=O)c1ccccc1C2=O
- zone of inhibition at 2000 µg/mL [1]: 11 mm
- zone of inhibition at 2000 µg/mL (Pseudomonas aeruginosa): 14 mm
- zone of inhibition at 2000 µg/mL (Alternaria solani): 14 mm
- zone of inhibition at 2000 µg/mL (Fusarium solani): 16 mm

SMILES: CN(C)/C=C(\C#N)C(=O)Nc1ccc2c(c1)C(=O)c1ccccc1C2=O
- zone of inhibition at 2000 µg/mL (Pseudomonas aeruginosa): 14 mm
- zone of inhibition at 2000 µg/mL (Fusarium solani): 12 mm

SMILES: Nc1n[nH]cc1C(=O)Nc1ccc2c(c1)C(=O)c1ccccc1C2=O
- zone of inhibition at 2000 µg/mL [1]: 22 mm
- zone of inhibition at 2000 µg/mL (Pseudomonas aeruginosa): 16 mm
- zone of inhibition at 2000 µg/mL (Alternaria solani): 17 mm
- zone of inhibition at 2000 µg/mL (Fusarium solani): 16 mm

SMILES: Cc1cc(C)c2c(N/N=C(/C#N)C(=O)Nc3ccc4c(c3)C(=O)c3ccccc3C4=O)n[nH]c2n1
- zone of inhibition at 2000 µg/mL [1]: 19 mm
- zone of inhibition at 2000 µg/mL (Pseudomonas aeruginosa): 27 mm
- zone of inhibition at 2000 µg/mL (Alternaria solani): 18 mm
- zone of inhibition at 2000 µg/mL (Fusarium solani): 13 mm

SMILES: Cc1cc(C)c2c(n1)nn1c(N)c(C(=O)Nc3ccc4c(c3)C(=O)c3ccccc3C4=O)nnc21
- zone of inhibition at 2000 µg/mL [1]: 14 mm
- zone of inhibition at 2000 µg/mL (Pseudomonas aeruginosa): 21 mm
- zone of inhibition at 2000 µg/mL (Alternaria solani): 19 mm
- zone of inhibition at 2000 µg/mL (Fusarium solani): 17 mm

SMILES: Cc1c(N/C(Nc2ccccc2)=C(\C#N)C(=O)Nc2ccc3c(c2)C(=O)c2ccccc2C3=O)c(=O)n(-c2ccccc2)n1C
- zone of inhibition at 2000 µg/mL [1]: 24 mm
- zone of inhibition at 2000 µg/mL (Pseudomonas aeruginosa): 22 mm
- zone of inhibition at 2000 µg/mL (Alternaria solani): 21 mm
- zone of inhibition at 2000 µg/mL (Fusarium solani): 16 mm

SMILES: Cc1nn(-c2ccccc2)c2c1cnc1c(C(=O)Nc3ccc4c(c3)C(=O)c3ccccc3C4=O)c(Nc3ccccc3)nn12
- zone of inhibition at 2000 µg/mL [1]: 17 mm
- zone of inhibition at 2000 µg/mL (Pseudomonas aeruginosa): 19 mm
- zone of inhibition at 2000 µg/mL (Fusarium solani): 14 mm

SMILES: O=C1c2ccccc2C(=O)c2cc(NC(=O)c3c(Nc4ccccc4)nn4c5c(cnc34)CCc3ccccc3-5)ccc21
- zone of inhibition at 2000 µg/mL [1]: 25 mm
- zone of inhibition at 2000 µg/mL (Pseudomonas aeruginosa): 20 mm
- zone of inhibition at 2000 µg/mL (Alternaria solani): 22 mm
- zone of inhibition at 2000 µg/mL (Fusarium solani): 14 mm

SMILES: COc1ccc(-c2ccnc3c(C(=O)Nc4ccc5c(c4)C(=O)c4ccccc4C5=O)c(Nc4ccccc4)nn23)cc1
- zone of inhibition at 2000 µg/mL [1]: 21 mm
- zone of inhibition at 2000 µg/mL (Pseudomonas aeruginosa): 20 mm
- zone of inhibition at 2000 µg/mL (Alternaria solani): 17 mm
- zone of inhibition at 2000 µg/mL (Fusarium solani): 15 mm

SMILES: CS/C(Nc1ccccc1)=C(\C#N)C(=O)Nc1ccc2c(c1)C(=O)c1ccccc1C2=O
- zone of inhibition at 2000 µg/mL [1]: 12 mm
- zone of inhibition at 2000 µg/mL (Pseudomonas aeruginosa): 13 mm
- zone of inhibition at 2000 µg/mL (Alternaria solani): 12 mm

SMILES: CC1(C)S[C@@H]2[C@H](NC(=O)[C@H](N)c3ccccc3)C(=O)N2[C@H]1C(=O)O [AMPICILLIN]
- zone of inhibition at 2000 µg/mL [1]: 19 mm
- zone of inhibition at 2000 µg/mL (Pseudomonas aeruginosa): 21 mm
- zone of inhibition at 2000 µg/mL (Alternaria solani): 19 mm
- zone of inhibition at 2000 µg/mL (Fusarium solani): 17 mm

SMILES: O=C(N[C@H](CO)[C@H](O)c1ccc([N+](=O)[O-])cc1)C(Cl)Cl [CHLORAMPHENICOL]
- zone of inhibition at 2000 µg/mL [1]: 27 mm
- zone of inhibition at 2000 µg/mL (Pseudomonas aeruginosa): 24 mm
- zone of inhibition at 2000 µg/mL (Alternaria solani): 18 mm
- zone of inhibition at 2000 µg/mL (Fusarium solani): 17 mm

SMILES: Cc1onc(-c2ccccc2Cl)c1C(=O)N[C@@H]1C(=O)N2[C@@H]1SC(C)(C)[C@@H]2C(=O)O [CLOXACILLIN]
- zone of inhibition at 2000 µg/mL [1]: 22 mm
- zone of inhibition at 2000 µg/mL (Pseudomonas aeruginosa): 30 mm
- zone of inhibition at 2000 µg/mL (Alternaria solani): 20 mm
- zone of inhibition at 2000 µg/mL (Fusarium solani): 22 mm
